In brackets after ≈: the same amount, converted by molar mass.
Assays:
Penicillium chrysogenum = assay: Antifungal activity against Penicillium chrysogenum NCIM 738 after 48 hrs by agar well diffusion assay; type: functional; conditions: NCIM 738, 48 h
In short: (§1)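 Fungal spore suspensions in sterile distilled water set to final 10⁶ CFU/mL; 0.1 mL spread on Potato-Dextrose-Agar. NCCLS agar well diffusion with NCIM standard strains: 6 mm wells given 0.1 mL compound diluted in 1% DMSO, final 16 to 512 µg/mL. Triplicate plates held 48 h at 28 0.2 °C. MIC is lowest concentration fully inhibiting growth.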

Proteus vulgaris = assay: Antibacterial activity against Proteus vulgaris NCIM 2813 after 24 hrs by agar well diffusion assay; type: functional; conditions: NCIM 2813, 24 h
In short: (§2)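 Agar well diffusion per NCCLS; NCIM standard strains. Nutrient agar seeded with 0.1 mL bacterial suspension in sterile 0.85% saline at 10⁵ CFU/mL. Plates in triplicate, 37 0.5 °C, 24 h. MIC taken as lowest concentration giving complete growth inhibition.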

Pseudomonas aeruginosa = assay: Antibacterial activity against Pseudomonas aeruginosa NCIM 2036 after 24 hrs by agar well diffusion assay; type: functional; conditions: NCIM 2036, 24 h; in short: as §2
Aspergillus niger = assay: Antifungal activity against Aspergillus niger NCIM 548 after 48 hrs by agar well diffusion assay; type: functional; conditions: NCIM 548, 48 h; in short: as §1
Candida albicans = assay: Antifungal activity against Candida albicans NCIM 3102 after 48 hrs by agar well diffusion assay; type: functional; conditions: NCIM 3102, 48 h; in short: as §1
[1] = Toxicity against Brine shrimp nauplii after 24 hrs; type: organism-based; conditions: artemia salina, in vivo; read-out: ED50
In short: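 Artemia salina nauplii hatched 38 h in sterile brine (sea salt 38 g/L, pH 8.5) under aeration; 10 nauplii per vial exposed to graded compound concentrations in 5 mL final volume, 37 °C, 24 h under incandescent light. Survivors counted; percent lethality versus vehicle-treated controls; ED50 from probit analysis; podophyllotoxin positive control.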

Bacillus pumilus = assay: Antibacterial activity against Bacillus pumilus NCIM 2327 after 24 hrs by agar well diffusion assay; conditions: NCIM 2327, 24 h
Bacillus subtilis = assay: Antibacterial activity against Bacillus subtilis NCIM 2063 after 24 hrs by agar well diffusion assay; type: functional; conditions: NCIM 2063, 24 h; in short: as §2
Klebsiella pneumoniae = assay: Antibacterial activity against Klebsiella pneumoniae NCIM 5082 after 24 hrs by agar well diffusion assay; type: functional; conditions: NCIM 5082, 24 h; in short: as §2
Micrococcus luteus = assay: Antibacterial activity against Micrococcus luteus NCIM 2155 after 24 hrs by agar well diffusion assay; type: functional; conditions: NCIM 2155, 24 h; in short: as §2
Staphylococcus aureus = assay: Antibacterial activity against Staphylococcus aureus NCIM 2079 after 24 hrs by agar well diffusion assay; type: functional; conditions: NCIM 2079, 24 h; in short: as §2
Escherichia coli = assay: Antibacterial activity against Escherichia coli NCIM 2065 after 24 hrs by agar well diffusion assay; type: functional; conditions: NCIM 2065, 24 h; in short: as §2
Aspergillus oryzae = assay: Antifungal activity against Aspergillus oryzae NCIM 643 after 48 hrs by agar well diffusion assay; type: functional; conditions: NCIM 643, 48 h; in short: as §1

SMILES	MIC (Penicillium chrysogenum)	MIC (Proteus vulgaris)	MIC (Pseudomonas aeruginosa)	MIC (Aspergillus niger)	MIC (Candida albicans)	LC50 at 24 h [1]	MIC (Bacillus pumilus)	MIC (Bacillus subtilis)	MIC (Klebsiella pneumoniae)	MIC (Micrococcus luteus)	MIC (Staphylococcus aureus)	MIC (Escherichia coli)	MIC (Aspergillus oryzae)
COc1cc(/C=C/C(=O)c2ccccc2NC(=O)NS(=O)(=O)c2ccc(C)cc2)ccc1O	128 µg/mL (≈ 274 µM)	128 µg/mL (≈ 274 µM)	64 µg/mL (≈ 137 µM)	128 µg/mL (≈ 274 µM)	128 µg/mL (≈ 274 µM)	17.8 µg/mL (≈ 38.2 µM)	64 µg/mL (≈ 137 µM)	64 µg/mL (≈ 137 µM)	128 µg/mL (≈ 274 µM)	128 µg/mL (≈ 274 µM)	128 µg/mL (≈ 274 µM)	64 µg/mL (≈ 137 µM)	128 µg/mL (≈ 274 µM)
Cc1ccc(S(=O)(=O)NC(=O)Nc2ccccc2C(=O)/C=C/c2ccccc2[N+](=O)[O-])cc1	16 µg/mL (≈ 34.4 µM)	32 µg/mL (≈ 68.7 µM)	16 µg/mL (≈ 34.4 µM)	16 µg/mL (≈ 34.4 µM)	16 µg/mL (≈ 34.4 µM)	40.1 µg/mL (≈ 86.2 µM)	16 µg/mL (≈ 34.4 µM)	16 µg/mL (≈ 34.4 µM)	32 µg/mL (≈ 68.7 µM)	32 µg/mL (≈ 68.7 µM)	16 µg/mL (≈ 34.4 µM)	32 µg/mL (≈ 68.7 µM)	16 µg/mL (≈ 34.4 µM)
Cc1ccc(S(=O)(=O)NC(=O)Nc2ccccc2C(=O)/C=C/c2cccc([N+](=O)[O-])c2)cc1	256 µg/mL (≈ 550 µM)	256 µg/mL (≈ 550 µM)	256 µg/mL (≈ 550 µM)	256 µg/mL (≈ 550 µM)	256 µg/mL (≈ 550 µM)	44.5 µg/mL (≈ 95.5 µM)	256 µg/mL (≈ 550 µM)	256 µg/mL (≈ 550 µM)	256 µg/mL (≈ 550 µM)	256 µg/mL (≈ 550 µM)	256 µg/mL (≈ 550 µM)	256 µg/mL (≈ 550 µM)	256 µg/mL (≈ 550 µM)
Cc1ccc(S(=O)(=O)NC(=O)Nc2ccccc2C(=O)/C=C/c2cc(O)ccc2[N+](=O)[O-])cc1	64 µg/mL (≈ 133 µM)	64 µg/mL (≈ 133 µM)	16 µg/mL (≈ 33.2 µM)	64 µg/mL (≈ 133 µM)	32 µg/mL (≈ 66.5 µM)	18.3 µg/mL (≈ 38 µM)	16 µg/mL (≈ 33.2 µM)	16 µg/mL (≈ 33.2 µM)	64 µg/mL (≈ 133 µM)	64 µg/mL (≈ 133 µM)	16 µg/mL (≈ 33.2 µM)	16 µg/mL (≈ 33.2 µM)	64 µg/mL (≈ 133 µM)
Cc1ccc(S(=O)(=O)NC(=O)Nc2ccccc2C(=O)/C=C/c2cccc(F)c2)cc1	64 µg/mL (≈ 146 µM)	64 µg/mL (≈ 146 µM)	16 µg/mL (≈ 36.5 µM)	64 µg/mL (≈ 146 µM)	64 µg/mL (≈ 146 µM)	4.13 µg/mL (≈ 9.42 µM)	16 µg/mL (≈ 36.5 µM)	16 µg/mL (≈ 36.5 µM)	64 µg/mL (≈ 146 µM)	64 µg/mL (≈ 146 µM)	16 µg/mL (≈ 36.5 µM)	16 µg/mL (≈ 36.5 µM)	64 µg/mL (≈ 146 µM)
Cc1ccc(S(=O)(=O)NC(=O)Nc2ccccc2C(=O)/C=C/c2ccc(F)cc2)cc1	64 µg/mL (≈ 146 µM)	16 µg/mL (≈ 36.5 µM)	32 µg/mL (≈ 73 µM)	64 µg/mL (≈ 146 µM)	64 µg/mL (≈ 146 µM)	3.96 µg/mL (≈ 9.03 µM)	32 µg/mL (≈ 73 µM)	16 µg/mL (≈ 36.5 µM)	16 µg/mL (≈ 36.5 µM)	64 µg/mL (≈ 146 µM)	32 µg/mL (≈ 73 µM)	32 µg/mL (≈ 73 µM)	64 µg/mL (≈ 146 µM)
Cc1ccc(S(=O)(=O)NC(=O)Nc2ccccc2C(=O)/C=C/c2ccccc2Cl)cc1	128 µg/mL (≈ 281 µM)	128 µg/mL (≈ 281 µM)	64 µg/mL (≈ 141 µM)	128 µg/mL (≈ 281 µM)	128 µg/mL (≈ 281 µM)	12.8 µg/mL (≈ 28.1 µM)	64 µg/mL (≈ 141 µM)	64 µg/mL (≈ 141 µM)	128 µg/mL (≈ 281 µM)	128 µg/mL (≈ 281 µM)	64 µg/mL (≈ 141 µM)	64 µg/mL (≈ 141 µM)	128 µg/mL (≈ 281 µM)
Cc1ccc(S(=O)(=O)NC(=O)Nc2ccccc2C(=O)/C=C/c2ccc(Cl)cc2)cc1	64 µg/mL (≈ 141 µM)	64 µg/mL (≈ 141 µM)	32 µg/mL (≈ 70.3 µM)	64 µg/mL (≈ 141 µM)	64 µg/mL (≈ 141 µM)	6.92 µg/mL (≈ 15.2 µM)	32 µg/mL (≈ 70.3 µM)	32 µg/mL (≈ 70.3 µM)	64 µg/mL (≈ 141 µM)	64 µg/mL (≈ 141 µM)	32 µg/mL (≈ 70.3 µM)	32 µg/mL (≈ 70.3 µM)	64 µg/mL (≈ 141 µM)
Cc1ccc(S(=O)(=O)NC(=O)Nc2ccccc2C(=O)/C=C/c2ccc(Cl)cc2Cl)cc1	64 µg/mL (≈ 131 µM)	64 µg/mL (≈ 131 µM)	16 µg/mL (≈ 32.7 µM)	64 µg/mL (≈ 131 µM)	64 µg/mL (≈ 131 µM)	8.34 µg/mL (≈ 17 µM)	32 µg/mL (≈ 65.4 µM)	16 µg/mL (≈ 32.7 µM)	64 µg/mL (≈ 131 µM)	64 µg/mL (≈ 131 µM)	32 µg/mL (≈ 65.4 µM)	32 µg/mL (≈ 65.4 µM)	64 µg/mL (≈ 131 µM)
CC(=O)N1CCN(c2ccc(OCC3COC(Cn4ccnc4)(c4ccc(Cl)cc4Cl)O3)cc2)CC1 (configuration not stated) [KETOCONAZOLE]	16 µg/mL (≈ 30.1 µM)			16 µg/mL (≈ 30.1 µM)	16 µg/mL (≈ 30.1 µM)								16 µg/mL (≈ 30.1 µM)
COc1cc([C@@H]2c3cc4c(cc3[C@H](O)[C@H]3COC(=O)[C@H]23)OCO4)cc(OC)c1OC [PODOFILOX]						3.61 µg/mL (≈ 8.71 µM)							
